The source made the active and inactive calls. The calls are words filed in the database; no cut-off is given here.
What was measured:
[1] = target: T1, Vitamin D3 receptor (Homo sapiens) (UniProt P11473); experiment: Agonist activity at human VDR expressed in human HCT116 cells co-expressing VDRE assessed as XDR3 transcriptional activity at 20 to 40 uM after 24 hrs by luciferase reporter gene assay; format: cell-based; settings: HCT-116
T1 sequence (whole entry): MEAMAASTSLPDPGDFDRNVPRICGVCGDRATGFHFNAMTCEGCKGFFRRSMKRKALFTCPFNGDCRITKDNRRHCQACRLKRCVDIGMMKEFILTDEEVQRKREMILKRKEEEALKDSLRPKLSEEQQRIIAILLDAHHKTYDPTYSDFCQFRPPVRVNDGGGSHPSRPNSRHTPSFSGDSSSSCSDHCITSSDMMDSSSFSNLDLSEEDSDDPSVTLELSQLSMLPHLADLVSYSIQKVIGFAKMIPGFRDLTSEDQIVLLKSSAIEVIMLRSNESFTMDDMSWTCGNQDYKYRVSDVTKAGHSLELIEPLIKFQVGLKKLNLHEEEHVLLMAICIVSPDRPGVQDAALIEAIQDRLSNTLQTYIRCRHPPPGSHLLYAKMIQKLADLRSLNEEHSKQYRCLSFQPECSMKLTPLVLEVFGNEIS
Outline: (§1)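 HCT-116 cells were transfected with a firefly luciferase plasmid holding two copies of the CYP3A4 XDR3 VDRE, plus a Renilla control. From 18 h post-transfection they were exposed to 3.75 x 10^-5 M compound, 10^-10 M 1,25D or DMSO in complete medium for 24 h. Dual-luciferase firefly/Renilla ratio. Three independent experiments, triplicate wells, mean ± SD.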

[2] = target: T1, Vitamin D3 receptor (Homo sapiens); experiment: Agonist activity at human VDR expressed in human HCT116 cells assessed as CYP24A1 transcriptional activity at 20 to 40 uM after 24 hrs by luciferase reporter gene assay; format: cell-based; settings: HCT-116
Outline: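 HCT-116 cells (DMEM, 10% FBS, 37 °C, 5% CO2) plated at 90,000 cells/well ~24 h before transfection with a firefly luciferase reporter carrying the natural human CYP24A1 promoter (2 VDREs) plus Renilla control. Treated 18 h after transfection with 3.75 x 10^-5 M compound, 10^-10 M 1,25D or DMSO for 24 h. Read-out is dual luciferase, firefly/Renilla x10,000. Triplicate wells.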

[3] = target: T1, Vitamin D3 receptor (Homo sapiens); experiment: Agonist activity at human VDR expressed in human HCT116 cells assessed as induction of recruitment of SRC-1 at 20 to 40 uM after 24 hrs by mammalian two hybrid system based luciferase reporter gene assay; format: cell-based; settings: HCT-116
Outline: (§2)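 M2H in HCT-116 used a VDR-AD prey with an SRC-1-BD or DRIP205-BD bait (50 ng each), 250 ng pFR-luc and 20 ng pRL-null per well. Cells were treated with 3.75 x 10^-5 M compound, 10^-10 M 1,25D or DMSO for 24 h. Firefly luciferase was normalized to Renilla. Duplicate experiments, triplicate samples, SD.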

[4] = target: T2, Retinoic acid receptor RXR-alpha (Homo sapiens) (UniProt P19793); experiment: Induction of RXRalpha-AD/RXRalpha-BD (unknown origin) homodimerization expressed in human HCT116 cells at 20 to 40 uM after 24 hrs by luciferase reporter gene assay; format: cell-based; settings: HCT-116
T2 sequence (whole entry): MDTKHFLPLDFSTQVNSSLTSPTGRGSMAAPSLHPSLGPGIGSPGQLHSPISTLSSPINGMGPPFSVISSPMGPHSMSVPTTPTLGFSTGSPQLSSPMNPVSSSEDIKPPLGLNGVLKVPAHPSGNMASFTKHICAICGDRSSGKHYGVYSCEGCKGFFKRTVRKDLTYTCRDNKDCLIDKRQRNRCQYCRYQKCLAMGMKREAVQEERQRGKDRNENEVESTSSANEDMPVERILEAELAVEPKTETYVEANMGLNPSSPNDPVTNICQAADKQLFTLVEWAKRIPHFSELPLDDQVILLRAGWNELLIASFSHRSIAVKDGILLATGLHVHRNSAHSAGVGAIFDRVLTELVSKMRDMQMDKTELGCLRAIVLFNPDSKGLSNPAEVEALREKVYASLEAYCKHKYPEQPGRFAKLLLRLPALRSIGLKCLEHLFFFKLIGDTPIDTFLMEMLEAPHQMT
Outline: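 RXR–RXR homodimerization was measured by M2H in HCT-116 cells transfected with RXRα-AD prey, RXRα-BD bait, pFR-luc and Renilla control. […] Firefly luciferase was normalized to Renilla. Three independent experiments, triplicate samples, SD.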

[5] = target: T1, Vitamin D3 receptor (Homo sapiens); experiment: Agonist activity at human VDR expressed in human HCT116 cells assessed as induction of recruitment of DRIP205 at 20 to 40 uM after 24 hrs by mammalian two hybrid system based luciferase reporter gene assay; format: cell-based; settings: HCT-116; outline: as §2
[6] = target: T3, Vitamin D3 receptor (Homo sapiens, UniProt P11473); experiment: Agonist activity at human VDR expressed in human HCT116 cells co-expressing VDRE assessed as XDR3 transcriptional activity after 24 hrs by luciferase reporter gene assay; format: cell-based, HCT-116; outline: as §1
T3 sequence (P11473 whole entry): T1 sequence (whole entry)

SMILES	Activity [1]	Activity [2]	Activity [3]	Activity [4]	Activity [5]	EC50 [6]
O=C(/C=C(O)/C=C/c1ccc(O)cc1F)/C=C/c1ccc(O)cc1F	inactive	inactive				
COc1cc(CCC(=O)/C=C(\O)CCc2ccc(O)c(OC)c2)ccc1O	Active					
O=C(/C=C(O)/C=C/c1ccc(O)c(Cl)c1)/C=C/c1ccc(O)c(Cl)c1	Active	Active		Active		
O=C(/C=C(\O)CCc1ccc(O)cc1F)CCc1ccc(O)cc1F	inactive	inactive				
COc1cc(CCC(=O)/C=C(\O)CCc2cc(F)c(O)c(OC)c2)cc(F)c1O	inactive	inactive				

More lines, now with the values ahead:

Activity [1]	Activity [2]	Activity [3]	Activity [4]	Activity [5]	EC50 [6]	SMILES
Active	Active	Active	Active	Active		O=C(/C=C(O)/C=C/c1ccc(O)c(OC(F)(F)F)c1)/C=C/c1ccc(O)c(OC(F)(F)F)c1
Active						COc1cc(/C=C/C(=O)/C=C(O)/C=C/c2cc(F)c(O)c(OC)c2)cc(F)c1O
Active	Active		Active			COc1cc(/C=C/C(=O)/C=C(O)/C=C/c2cc(Cl)c(O)c(OC)c2)cc(Cl)c1O
Active	Active		Active			O=C(/C=C(O)/C=C/c1ccc(O)c(Br)c1)/C=C/c1ccc(O)c(Br)c1
Active	Active	Active	Active	Active		COc1cc(/C=C/C(=O)/C=C(O)/C=C/c2cc(Br)c(O)c(OC)c2)cc(Br)c1O
Active	Active	Active	Active	Active		COc1cc(/C=C/C(=O)/C=C(O)/C=C/c2cc(I)c(O)c(OC)c2)cc(I)c1O
	Active	Active		Active	20 µM	COc1cc(/C=C/C(=O)CC(=O)/C=C/c2ccc(O)c(OC)c2)ccc1O [CURCUMIN]

Source: ChEMBL document CHEMBL2321735, “Synthesis and biological evaluation of halogenated curcumin analogs as potential nuclear receptor selective agonists” (Bioorg Med Chem, 2013)
